pEC50, pIC50: −log10 of the molar value. Some results are limits rather than exact numbers.

For series [1], the target named is Sodium-dependent serotonin transporter (Rattus norvegicus, UniProt P31652). Kind of series: Inhibition of [3H]5-HT reuptake at rat SERT expressed in HEK293 cells after 2 mins by liquid scintillation counting. Format: cell-based.
Another series concerns HEK293. Description: Cytotoxicity against human HEK293 cells after 48 hrs by neutral red assay. It is filed as cell-based. Conditions: HEK293, 48 h, read-out: pEC50 (converted). The gist of the method: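 Neutral Red uptake: 5 × 10⁴ cells/well grown 24–36 h to sub-confluence, then treated 48 h. Cells incubated 3 ± 1 h with NR dye, washed and solubilised in 50% ethanol–1% acetic acid, and absorbance read at 540 nm (690 nm background). Viability given as % of vehicle-treated cells. pEC50 obtained by sigmoidal regression (Hill slope 1) using 4 concentrations in triplicate on two independent days. SERT-line values compared with parental HEK293 by two-way ANOVA with Bonferroni test. Sodium azide 30 mM and Triton-X 2% as positive controls.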

The next series has as its system SH-SY5Y. Description: Cytotoxicity against human SH-SY5Y cells after 48 hrs by neutral red assay. It is filed as functional, cell-based. As to conditions: for EC50: read-out: pEC50 (converted).
Series [2] deals with MCF7. Description: Antiproliferative activity against human MCF7 cells at 50 uM after 24 hrs by alamar blue assay. Format: functional. The method in brief:
(§1)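 Alamar Blue viability: 1–5 × 10⁴ cells/well seeded, drug-treated for the stated time, then 10 µl Alamar Blue added and incubated 4–6 h at 37 °C in the dark. Fluorescence read at ex 544/em 590 nm, medium-only background subtracted, untreated cells = 100% viability. Taxol 10 µM as positive control. Mean ± S.E.M. of six points (triplicate on two independent days).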

Series [3] in a line: Antiproliferative activity against human MUTU-I cells assessed as cell viability at 50 uM after 24 hrs by alamar blue assay. Format: functional. Conditions: read-out: Activity. The gist of the method:
as §1

Series [4] deals with DG-75. Description: Antiproliferative activity against human DG75 cells assessed as cell viability at 50 uM after 72 hrs by alamar blue assay. It is filed as functional. As to conditions: DG-75, 72 h, read-out: Activity. The method in brief:
as §1

Series [5] in a line: Antiproliferative activity against human MUTU-I cells at 50 uM after 24 hrs by alamar blue assay. Format: functional. The method in brief: as §1
Series [6] relates to DG-75. Description: Antiproliferative activity against human DG75 cells at 50 uM after 72 hrs by alamar blue assay. Format: functional. The gist of the method: as §1
A short description of series [7]: Antiproliferative activity against […] cells at 50 uM after 24 hrs by alamar blue assay. Format: functional, 4T1. The method in brief:
as §1

The subject of the next series is MDA-MB-231. Kind of series: Antiproliferative activity against human MDA-MB-231 cells at 50 uM after 24 hrs by alamar blue assay. Format: functional. The method in brief:
as §1

The test system of series [8] is DG-75. Description: Induction of apoptosis in human DG75 cells after 72 hrs by annexin V-propidium iodide staining-based FACS analysis. Format: functional, cell-based. As to conditions: DG-75, 72 h.
A short description of series [9]: Induction of apoptosis in human MUTU-I cells after 24 hrs by annexin V-propidium iodide staining-based FACS analysis. Format: functional, cell-based.
Series [10] concerns HL-60. Description: Induction of apoptosis in human HL60 cells after 24 hrs by annexin V-propidium iodide staining-based FACS analysis. It is filed as functional, cell-based. As to conditions: HL-60, 24 h.
Series [11] relates to DG-75. Kind of series: Induction of apoptosis in human DG75 cells at 10 to 50 uM after 72 hrs by annexin V-propidium iodide staining-based FACS analysis. Format: functional.
Series [12] in a line: Induction of apoptosis in human MUTU-I cells at 10 to 50 uM after 24 hrs by annexin V-propidium iodide staining-based FACS analysis. It is filed as functional.
The subject of series [13] is HL-60. Description: Induction of apoptosis in human HL60 cells at 10 to 50 uM after 24 hrs by annexin V-propidium iodide staining-based FACS analysis. It is filed as functional.
The test system of series [14] is DG-75. Kind of series: Induction of apoptosis in human DG75 cells at 50 uM after 72 hrs by annexin V-propidium iodide staining-based FACS analysis. It is filed as functional.
The test system of series [15] is PBMC. Description: Cytotoxicity against human PBMC at 10 uM after 24 hrs by alamar blue assay. Format: cell-based. The gist of the method: (§2)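 PBMCs from a healthy donor, separated on Ficoll and resuspended in IMDM with FCS and penicillin/streptomycin. Seeded at 1–5 × 10⁴ cells/200 µl and treated 24 h. Alamar Blue added, fluorescence read at ex 544/em 590 nm, background subtracted, untreated cells = 100% viability. Mean + S.E.M.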

Series [16] is described as follows: Cytotoxicity against human PBMC assessed as cell viability at 50 uM after 24 hrs by alamar blue assay. It is filed as cell-based. Conditions: read-out: Activity. The gist of the method:
as §2

For series [17], the system named is MCF7. Description: Antiproliferative activity against human MCF7 cells assessed as cell viability at 50 uM after 24 hrs by alamar blue assay. It is filed as functional. As to conditions: MCF7, 24 h, read-out: Activity. The gist of the method:
as §1

A short description of series [18]: Induction of apoptosis in human MUTU-I cells at 50 uM after 24 hrs by annexin V-propidium iodide staining-based FACS analysis. It is filed as functional.
The test system of series [19] is HL-60. Description: Induction of apoptosis in human HL60 cells at 50 uM after 24 hrs by annexin V-propidium iodide staining-based FACS analysis. It is filed as functional.
Series [20] concerns PBMC. Description: Cytotoxicity against human PBMC at 50 uM after 24 hrs by alamar blue assay. Format: cell-based. The gist of the method: as §2

Sodium-dependent serotonin transporter, sequence (P31652 whole entry): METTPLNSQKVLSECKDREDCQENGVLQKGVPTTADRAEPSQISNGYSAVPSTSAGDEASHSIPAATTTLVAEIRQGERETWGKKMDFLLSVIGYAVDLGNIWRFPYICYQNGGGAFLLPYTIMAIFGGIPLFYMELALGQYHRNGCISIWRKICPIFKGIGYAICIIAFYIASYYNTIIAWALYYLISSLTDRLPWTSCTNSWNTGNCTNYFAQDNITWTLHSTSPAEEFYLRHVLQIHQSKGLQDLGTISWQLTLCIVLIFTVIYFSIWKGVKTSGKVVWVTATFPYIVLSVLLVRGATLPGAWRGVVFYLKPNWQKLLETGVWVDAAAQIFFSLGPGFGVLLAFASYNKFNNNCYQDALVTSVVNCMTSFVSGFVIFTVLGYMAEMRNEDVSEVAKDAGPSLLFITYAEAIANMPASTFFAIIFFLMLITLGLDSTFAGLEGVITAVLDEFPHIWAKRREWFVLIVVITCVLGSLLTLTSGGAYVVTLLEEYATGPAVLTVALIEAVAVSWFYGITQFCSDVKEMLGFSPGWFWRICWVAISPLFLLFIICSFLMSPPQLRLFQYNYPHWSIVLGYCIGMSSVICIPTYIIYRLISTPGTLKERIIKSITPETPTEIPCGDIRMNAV

Regarding `CC(N)Cc1ccc(Sc2ccccc2)cc1` (configuration not stated), in [1], the pIC50 is 4.84. Also, the EC50 with HEK293 was 2.75 µM; with SH-SY5Y it was 13.2 µM. In addition, the pEC50 is 6.00 in the series with SH-SY5Y (read-out: EC50), 4.63 with DG-75 [8], 4.85 in series [9] and 4.71 with HL-60 [10]. Moreover, the Activity is 40% in the series with MCF7 [2]; 90% in [5]; 90% in the series on DG-75 [6]; 90% in series [7]; 90% in the series with MDA-MB-231; 40% in the series on DG-75 [11]. Besides, the Activity in series [12] was 40%; with HL-60 [13], 40%; in the series with DG-75 [14], 40%; in the series on PBMC [15] it was “Non-toxic”. The viability at 50 µM in series [3] is 10%; in the series on DG-75 [4] it was 10%; in the series with MCF7 [17], under 10%. The viability at 24 h, 50 µM in [16] worked out at 50%.
In series [1], `CCC(N)c1ccc(SC)cc1` (configuration not stated) showed a pIC50 of under 4.60. For the same compound, the EC50 with HEK293 was 3.16 µM; with SH-SY5Y, 19.5 µM. The pEC50 is 4.47 with DG-75 [8], 4.68 in [9] and 4.53 in the series with HL-60 [10]. Moreover, the Activity with DG-75 [14] is recorded as 40%; in [18], 40%; in the series on HL-60 [19] it was 40%; in the series on PBMC [15], “Non-toxic”; in the series with PBMC [20], “Non-toxic”.

(Values after ChEMBL document CHEMBL1154253, “Synthesis and serotonin transporter activity of sulphur-substituted alpha-alkyl phenethylamines as a new class of anticancer agents” (Eur J Med Chem, 2009).)
